# A selection: hits, their analogues and other compounds. The true share with any hit is near 4.2%.
# SUMO Mot1 rescue – yeast Mot1-301 growth rescue at high temperature, primary screen, SUMOylation pathway inhibitor project, S. cerevisiae, ATP luminescence, 38.5C. S. cerevisiae Mot1-301 growth rescue; percent above DMSO median, 100 means doubled. growth rescue, % at 18.8 µM. actives 1% (n = 320,000);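 active = every valid replicate shows activation above 250% relative to neutral control wells; inactive = the rest, any valid replicate at or below 250%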;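 note: OY570 slx delta 5 strain wells were the positive control but not used for scaling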
# KCNQ1 pot – potentiators or activators of KCNQ1 channel, primary screen, cell-based, thallium flux, high-throughput; Potassium voltage-gated channel subfamily KQT member 1 (Homo sapiens), P51787; CHO-K1 KCNQ1, thallium flux FluxOR fluorescence; active compounds read high; B-score at 10 µM; actives 0.35% (n = 310,000); AID 2648, 2010;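 active = fluorescence ratio B-score, a plate-corrected score, at least three library SD, with initial intensity B-score within 5 SD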
# Target sequence (P51787 whole entry, looked up): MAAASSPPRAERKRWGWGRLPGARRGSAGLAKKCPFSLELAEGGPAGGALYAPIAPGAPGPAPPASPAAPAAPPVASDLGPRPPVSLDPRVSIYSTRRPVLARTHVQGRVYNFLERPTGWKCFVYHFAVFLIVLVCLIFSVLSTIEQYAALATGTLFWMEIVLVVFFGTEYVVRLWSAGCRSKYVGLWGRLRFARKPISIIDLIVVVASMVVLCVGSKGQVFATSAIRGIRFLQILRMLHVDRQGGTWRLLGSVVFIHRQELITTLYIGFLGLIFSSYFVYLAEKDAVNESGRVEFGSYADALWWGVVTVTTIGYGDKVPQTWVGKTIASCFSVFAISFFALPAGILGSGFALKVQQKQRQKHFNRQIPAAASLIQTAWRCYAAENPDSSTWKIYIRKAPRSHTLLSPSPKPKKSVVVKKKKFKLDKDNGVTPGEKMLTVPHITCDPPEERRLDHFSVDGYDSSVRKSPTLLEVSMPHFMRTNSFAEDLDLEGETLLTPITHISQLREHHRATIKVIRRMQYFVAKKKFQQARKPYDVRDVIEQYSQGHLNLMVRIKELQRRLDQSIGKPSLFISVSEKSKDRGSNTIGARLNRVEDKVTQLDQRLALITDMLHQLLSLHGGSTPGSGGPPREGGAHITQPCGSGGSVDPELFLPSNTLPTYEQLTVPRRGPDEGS
#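 Assay system: CHO-K1 cells stably expressing KCNQ1. Medium: assay buffer for compound exposure, DMSO matched across wells. Timing: 37 °C overnight plating, 90-min dark dye load, 20-min compound pretreatment. Signal: kinetic FluxOR fluorescence, 10 s baseline plus 110 s post-stimulus.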
# KCNQ1 inh – inhibitors of human KCNQ1 channel, primary screen, cell-based, thallium flux, high-throughput; CHO-K1 KCNQ1, FluxOR thallium flux fluorescence; active compounds read high; B-score at 10 µM; Potassium voltage-gated channel subfamily KQT member 1 (Homo sapiens), P51787; actives 1.3% (n = 310,000);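 active = compounds whose thallium flux B-score, printed positive for inhibition, exceeds three library SD while starting fluorescence stays within three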;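 note: channel opened by potassium depolarization with thallium stimulus after 20 min compound exposure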
# KCC2 mod – KCC2 cotransporter modulators, thallium flux, primary screen, cell-based, HEK293 KCC2, FluoZin-2 fluorescence, MLSMR. Solute carrier family 12 member 5 (Homo sapiens), Q9H2X9. KCC2 cells, thallium flux FluoZin-2 fluorescence. B-score of Tl+ flux slope (higher = more flux/activation; lower = inhibition) at 10 µM. actives 2.2% (n = 190,000). AID 1456, 2008;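 active = thallium flux slope and its plate-corrected score both differing from the plate sample mean at a set confidence after two filtering rounds, in either direction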;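 note: slope of fluorescence scaled to starting intensity during 10 to 20 s after thallium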
# AI-2 QS mod – Vibrio harveyi AI-2 quorum sensing modulators, primary screen, JMH597 strain, luminescence/OD600 ratio; AID 2094, 2009; actives 0.4% (n = 300,000); Vibrio harveyi JMH597 AI-2 luminescence/OD600 ratio, 9 h; active compounds read low; strain lacks LuxN and CqsS sensors; 0 = neutral-control median; activity change, % at 7.5 µM; in the data active = activity change below about -75%, passing the limit was not always enough;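 note: luminescence divided by OD600 gain over 9 h not by final OD600 alone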
# hERG protect – hERG rescue from dofetilide block, primary screen, cell-based, CHO-hERG, FluxOR thallium flux, dofetilide IC70; dofetilide IC70 present; actives 0.51% (n = 310,000); activation (rescue from dofetilide block), less the hit threshold, % at 10 µM; AID 1511, 2009;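 active = activation above the mean of controls blocked by dofetilide plus 5 SD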;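 note: thallium influx through hERG after potassium depolarization seen as dye fluorescence rise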
# * marks the source's active call; other numbers are inactive results; i = inactive; . = no result given.
SMILES,SUMO Mot1 rescue,KCNQ1 pot,KCNQ1 inh,KCC2 mod,AI-2 QS mod,hERG protect
CCOC(=O)c1ccc(N(C(=O)CNC(=O)c2ccco2)C(C(=O)NCC2CCCO2)c2ccc(OC)c(OC)c2)cc1 (stereo not drawn),-15,i,i,.,6,-7
COc1ccc(C/C(N)=N/OC(=O)CCc2ccccc2)cc1,-4,i,i,.,18,-1
CCCCCC(=O)Nc1cccc(C2=NOC3(C2)C[C@@H](C(N)=O)N(C(=O)C2(C)CC2)C3)c1 (stereo partly drawn),-20,i,i,-0.41,26,1
CCN1CCN(Cc2c(O)ccc3c2O/C(=C\C=C\c2ccccc2)C3=O)CC1,-7,i,6*,i,17,-22
O=C(Nc1ccnn1C1CCN(Cc2c[nH]c3ccccc23)CC1)c1ccccc1,-1,i,i,.,1,-8
CC(C)(C)C1=CC(O)(c2ccccc2)C=C(C(C)(C)C)C1=O,-22,i,8*,.,25,-13
COc1cc2cc(CCCOC(=O)CCCC(=O)O)oc(=O)c2cc1OC,-13,.,.,.,.,.
Cc1ccc(S(=O)(=O)N2CCC(C(=O)NNS(=O)(=O)c3ccc(Cl)cc3)CC2)cc1,-27,i,i,.,25,-11
COC(=O)C1=NN(C(=O)c2cccc(Br)c2)C(O)(c2ccc(Cl)cc2)C1 (stereo not drawn),-15,82*,i,92*,31,59*
CC(C)c1ccc(CC(C)C2C3=C(CCCC3=O)OC3=C2C(=O)CCC3)cc1 (stereo not drawn),11,i,7*,-2.4,13,-15
COC(=O)c1cc(-c2cccc(OC)c2)on1,-2,i,i,.,-1,7.2*
O=C(Cc1noc2ccccc12)Nc1ccc(Cl)cc1,350,i,i,0.62,-84*,-6
Cc1cccc2cc(C#N)c(SCCN3CCCCC3)nc12,97,i,i,3.6*,4,-9
O=C(NCCN1CCOCC1)c1ccc(NS(=O)(=O)c2cccc([N+](=O)[O-])c2)cc1,13,i,i,.,11,-6
COc1ccc(CN2CCNC(=O)C2CC(=O)NCCc2nc(C)c(C)s2)c(OC)c1 (stereo not drawn),157,i,i,-0.21,10,-9
COc1ccc(OC)c(NC(=O)NNC(=O)COc2ccc(-c3ccccc3)cc2)c1,-13,i,i,.,4,-12
O=C(Nc1ccc(S(=O)(=O)NC2=NCCCCC2)cc1)C1COc2ccccc2O1 (stereo not drawn),13,i,i,0.69,6,-4
CCC1(c2ccccc2)NC(=O)N(CC(=O)NCc2ccc(F)cc2)C1=O (stereo not drawn),-10,i,i,.,-63,-5
N=C(SC1CC(=O)N(c2ccc(F)cc2)C1=O)N1N=C(c2ccccc2)CC1c1ccccc1 (stereo not drawn),.,i,i,0.35,17,-11
CN1c2ccccc2-c2nc3ccccc3n2C1c1ccccn1 (stereo not drawn),.,i,i,-1.3,15,-6
COc1ccc(S(=O)(=O)N2CCN=C2SCc2cccc(C)c2)cc1,13,i,i,.,-5,-7
COc1ccc(/C=C/C(=O)c2ccc(NC(=O)c3cccs3)cc2)cc1OC,-9,i,i,.,-6,8.9*
CC(=O)N(CC(C)(C)CC=C(C)C)c1ccccc1,638*,i,i,-0.079,22,-14
COC(=O)c1ccc(CN2CCN(CCC(C)C)C(CCO)C2)cc1 (stereo not drawn),7,i,6*,0.74,11,-18
N/C(=N\OC(=O)CCc1ccccc1)c1ccc(Br)cc1,9,i,i,.,-24,-8
SMILES,SUMO Mot1 rescue,KCNQ1 pot,KCNQ1 inh,KCC2 mod,AI-2 QS mod,hERG protect
Cc1cccc(NC(=O)C(=O)NNC(=O)c2ccc(C(C)(C)C)cc2)c1,-7,73*,i,.,12,37*
Cc1nn(Cc2ccccc2Cl)c2sc(C(=O)Nc3ccccc3N3CCOCC3)cc12,14,i,6*,-0.17,1,-7
CCN1CCN(Cc2c(C)[nH]c3ccc(C(=O)OC)cc3c2=O)CC1,136,i,i,1.5,9,5.6*
O=C(NCCCc1ccccc1)c1cc(COc2ccc(F)cc2Cl)on1,10,i,6*,.,-3,-8
O=C(/C=C/c1cccc(Cl)c1)NCc1ccncc1,0,i,i,-0.29,-43,-16
COCCNC(=S)Nc1cc(OC)c(OC)cc1C#N,.,i,i,0.59,36,-14
COC(=O)c1ccc(OC(C)C(=O)c2ccc(C)cc2)cc1 (stereo not drawn),7,i,i,0.33,1,-9
COC(=O)Cc1[nH]n(-c2nc3ccccc3s2)c(=O)c1C(C)=Nc1ccc(C)cc1,.,i,i,2.5,5,0
Cc1ccsc1C1C(C#N)=C(N)N(N(C)C)C2=C1C(=O)CCC2 (stereo not drawn),-12,i,i,-0.093,18,7.9*
O=C(NC(=S)N1CCN(Cc2ccc3c(c2)OCO3)CC1)c1cccc(Br)c1,11,29*,i,79*,30,25*
C=CCn1c2ccccc2c(=O)c2cc(C#Cc3ccsc3)ccc21,204,i,i,.,15,8.9*
CC(=O)N/N=C/c1cc(C(C)C)cc(/C=N/NC(C)=O)c1O,24,i,i,5.7*,17,-5
O=C(Nc1cccc(NC(=O)c2cccc(F)c2)n1)c1cccc(F)c1,126,i,i,.,-5,-9
CC(=O)c1cccc(NC(=S)NNC(=O)c2ccc(C)c([N+](=O)[O-])c2)c1,-16,i,i,-0.59,24,-7
CCOC(=O)COc1nc(-c2ccco2)cc(-c2ccco2)c1C#N,-9,i,i,-1.6,3,-2
COc1ccccc1N1CCN(C(=O)CCCN2C(=O)c3cccc4cccc(c34)C2=O)CC1,-3,i,6*,-1.5,6,-3
[2H]C([2H])(CCOS(N)(=O)=O)c1ccccc1,-1,i,i,.,4,-4
CCN(CC(=O)NCc1cccs1)C(=O)c1ccc(NS(=O)(=O)c2ccc(F)cc2)cc1,-14,i,i,.,2,-8

# Screening results from PubChem.
